Jurkat viability: cytotoxicity toward Jurkat cells | AID 463 | actives 1.2% (n = 56,000) | Jurkat E6.1 viability, ATP luminescence, 48 h | inhibition, % at 4 µM;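 active = inhibition above the mean inhibition of all tested compounds plus 3 SD, cut at about 28% in these data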
HUVEC inhibit: human endothelial cell proliferation inhibition. HUVEC proliferation, CellTiter-Glo luminescence, 72 h; active compounds read low. viability, % at 10 µM (by protocol). actives 1.1% (n = 86,000);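 active = viability at or below 30%; inactive = viability above 30%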
Lung fibro prol: blocks proliferation of human lung fibroblasts | LL 47 human lung fibroblast viability, ATP luminescence; active compounds read low | viability, % at 10 µM | actives 1.1% (n = 85,000);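 active = viability at or below 50% in the single dose screen; inactive = viability above 50%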;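 also: compound exposure lasted 72 h before the ATP readout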
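Benchmarks: Cell-only wells, no compound | Test system: LL 47 human lung fibroblasts, passage 12 or lower | Input: 1,150 cells/well | Measured by: CellTiter-Glo luminescence measuring cellular ATP | Medium: IMEM, 15% FBS supplement | Schedule: Overnight attachment after seeding, then 72 h compound exposure at 37 °C | Doses: Compound addition at 0.1% DMSO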
H69AR inhibit: blocks growth of human H69AR lung tumor cells; H69AR lung tumor viability, ATP luminescence, 72 h; active compounds read low; viability, % at 10 µM; actives 6% (n = 85,000); AID 598;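 active = viability at or below 40%; inactive = viability above 40%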;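 also: multidrug resistant small cell line overexpressing MRP-1 efflux transporter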
Each line names hits and unclear results; the compound was inactive in the other large screens. Shown are actives, neighbours in structure and some others; about 6.6% of the full set was active somewhere.

O=C(c1ccc(COc2c(F)c(F)c(F)c(F)c2F)o1)N1CCN(Cc2ccc3c(c2)OCO3)CC1	H69AR inhibit 28.3 (no result: Jurkat viability)
Cc1nonc1NC(=O)CSc1nc(C2CCCCC2)nc2ccccc12	H69AR inhibit 15
COC(=O)[C@@H]1[C@@H](C#N)C2(c3ccccc3-c3ccccc32)N(c2ccc(Cl)cc2)N1C#N	HUVEC inhibit 21, Lung fibro prol 40, H69AR inhibit 0.2 (no result: Jurkat viability)
COc1ccc(C)cc1NC(=O)CSc1nnc(-c2ccc(C)cc2)o1	none
Cc1cccc(OCC(=O)Nc2cc(C)ccc2O)c1	Jurkat viability 55, H69AR inhibit 24
COc1ccc2cc3c(N)c(C(=O)NCc4ccco4)sc3nc2c1	none
CC12CCC(c3c(C(=O)Nc4nccs4)nn(-c4ccccc4)c31)C2(C)C (centres undefined)	H69AR inhibit 20
Cc1nccc2[nH]c(=O)c(C(=O)NC3CCCCC3C)cc12 (centres undefined)	H69AR inhibit 36.6
CC(C)CC1(C)NC(=O)N(CCN2C(=O)c3ccccc3C2=O)C1=O (centres undefined)	none
CCOC(=O)N1CCN(C(=O)C(C)N(c2ccc(Oc3ccccc3)cc2)S(C)(=O)=O)CC1 (centres undefined)	H69AR inhibit 34 (no result: Lung fibro prol)
CC1CCc2c(sc(NS(=O)(=O)c3ccccc3)c2C(=O)OC(C)C)C1 (centres undefined)	none (no result: Jurkat viability)
O=C(NCCc1ccccc1)C(=O)NCC1CCCO1 (centres undefined)	none (no result: Jurkat viability)
O=C(c1cccc(Cl)c1)N1CCN(C(=O)c2ccco2)CC1	none
COc1cc(NC(=O)c2cccs2)c(C(=O)OCC(=O)NCc2ccccc2)cc1OC	HUVEC inhibit 19, H69AR inhibit 6.7 (no result: Jurkat viability)
Cc1nnc(SCCn2c(N(C)Cc3ccccc3)nc3c2c(=O)n(C)c(=O)n3C)s1	none
CCCN(CCC)C(=O)CSc1nc2ccccc2c(=O)n1C1CCCC1	H69AR inhibit 31
Cc1nc2cc(NC(=O)COc3ccccc3C#N)ccc2n1-c1ccccc1	none (no result: Jurkat viability)
CCOC(=O)c1c(C)c(C(=O)Nc2cc(OC)ccc2OC)c(C)n1CC	Jurkat viability 35
CCOc1cc(C2C(C(=O)OCC(C)C)=C(C)N=C3SCCC(=O)N32)ccc1OC(C)=O (centres undefined)	none
COc1ccc(Cn2c(C)c(C)c(C#N)c2NC(=O)Nc2ccc(Cl)cc2)cc1	H69AR inhibit 35.0 (no result: Jurkat viability)
c1ccc(-c2noc(-c3ccc4c(c3)OCO4)n2)nc1	Jurkat viability 41, HUVEC inhibit 29, H69AR inhibit 23
C=COC(=O)CSc1nc(-c2cccs2)ccc1C#N	none (no result: Jurkat viability)
COc1ccc(S(=O)(=O)Nc2ccccc2C)cc1	H69AR inhibit 13 (no result: Jurkat viability)
Cc1ccc(S(=O)(=O)N(C)c2ccc(C(=O)N3CCN(Cc4ccc5c(c4)OCO5)CC3)cc2)cc1	H69AR inhibit 25 (no result: Jurkat viability)
CCOC(=O)c1ccc2c(c1)nc(COc1ccccc1C#N)n2CC	H69AR inhibit 19.8
CC1(C)Cc2c(C#N)c(OCC(=O)c3ccc(Cl)cc3)nc(-c3ccoc3)c2CO1	Lung fibro prol 39.2 (no result: Jurkat viability)
COc1ccc(NC(=O)C2CCCN2S(=O)(=O)c2cccc3cccnc23)c(OC)c1 (centres undefined)	none
CC(C)c1ccc(C2C(C#N)=C(N)N3C(=C2C#N)Sc2ccccc23)cc1 (centres undefined)	none (no result: Jurkat viability)
COc1ccc2cc(C(c3nnnn3C3CCCCC3)N3CCCCCC3)c3nnnn3c2c1 (centres undefined)	H69AR inhibit 35
Cc1cc(C)c2nc(NC(=O)c3cc(C)on3)sc2c1	none (no result: Jurkat viability)
C=CCOC(=O)c1sc(N2C(=O)c3oc4ccccc4c(=O)c3C2c2ccco2)nc1C (centres undefined)	H69AR inhibit 17.3
COc1ccc(Cl)cc1NC(=O)c1ccco1	none
CC(=O)c1c(C)[nH]c(C(=O)N2CCN(c3cc(Cl)ccc3C)CC2)c1C	H69AR inhibit 17.1 (no result: Jurkat viability)
Cc1ccc2nc(C3CCN(S(=O)(=O)c4ccc5ccccc5c4)CC3)[nH]c2c1	H69AR inhibit 8.0 (no result: Jurkat viability)
COC(=O)c1ccc(-c2ccco2)n1Cc1cccc(C)c1	none (no result: Jurkat viability)
COc1ccc(CNS(=O)(=O)c2cccc(S(=O)(=O)N3CCOCC3)c2)cc1	none (no result: Jurkat viability)
N#Cc1cc2sc3nc4ccccc4n3c2cc1C#N	none
CCOC(=O)c1c(C)sc(Sc2ccc(Cl)cc2[N+](=O)[O-])c1OC	none (no result: Jurkat viability)
COc1ccc(NC(=O)C(NC(=O)c2ccccc2)C(C)C)cc1 (centres undefined)	none (no result: Jurkat viability)
CCOC(=O)CN1C(=N)N(c2nc(NC(C)C)nc(NC(C)C)n2)CC1=O	none (no result: Jurkat viability)
CC(C)(C)c1ccc(-c2noc(CCC(=O)NCC3CCCO3)n2)cc1 (centres undefined)	none (no result: Jurkat viability)
Cn1cc(C(=O)c2ccc(Cl)cc2Cl)cc1C(=O)N/N=C(\N)COc1ccccc1	H69AR inhibit 33.4 (no result: Jurkat viability)
CCOc1ncccc1C(=O)OCC(=O)N1CC(=O)Nc2ccccc21	none
Cc1oc2c(C)c3oc(=O)c4c(c3cc2c1C)CCC4	none
CCOC(=O)C1=C(N)c2ccccc2CC1C(C)C (centres undefined)	none (no result: Jurkat viability)
CN(c1ccc(C(=O)N2CCN(Cc3ccc4c(c3)OCO4)CC2)cc1)S(=O)(=O)c1ccccc1	none (no result: Jurkat viability)
COc1ccc(CCNc2nnc(Sc3nnnn3-c3ccccc3)s2)cc1OC	Jurkat viability 99, H69AR inhibit 29
Cc1ccc(-c2nnc(SCC(=O)N3CCOCC3)nc2-c2ccc(C)cc2)cc1	H69AR inhibit 19 (no result: Jurkat viability)
CCCCCn1c(=O)[nH]c2cc(C(=O)N3CCN(CC)CC3)ccc2c1=O	none (no result: Jurkat viability)
Cc1sc2ncnc(NCCN3CCOCC3)c2c1C	none (no result: Jurkat viability)
CCOC(=O)c1c(C)[nH]c(C(=O)OCC(=O)Nc2cc(Cl)ccc2OC)c1C	H69AR inhibit 2.6 (no result: Jurkat viability)
COc1ccc2[nH]c(=O)c(CN(Cc3nnnn3Cc3ccco3)C3CCCCC3)cc2c1	H69AR inhibit 38.2
CSc1cccc(NC(=O)CN(c2cc(C)ccc2C)S(C)(=O)=O)c1	none
Cc1cc(NC(=O)CSc2nc(C3CCCCC3)nc3ccccc23)no1	H69AR inhibit 20
CSc1nc(SCC(=O)NC(c2ccccc2)c2ccccc2)c2c3c(sc2n1)CN(C)CC3	Lung fibro prol 48, H69AR inhibit 12 (no result: Jurkat viability)
COc1ccccc1Cn1c2nc3ccccc3nc2c2c(=O)n(CC(C)C)cnc21	none (no result: Jurkat viability)
COc1cccc(C2=NOC(C(=O)Nc3ccccc3SC)C2)c1 (centres undefined)	none (no result: Jurkat viability)
COc1ccc(C(=O)/C=C/Nc2cccc(O)c2)cc1	none (no result: Jurkat viability)
Cc1nn(C)c(C)c1NC(=O)CSc1nc(-c2ccccc2F)nc2c1cnn2-c1ccccc1	none (no result: HUVEC inhibit, Lung fibro prol, H69AR inhibit)
C=C(C)Cn1c(-c2ccc(OC)cc2)nc2ccccc21	none (no result: Jurkat viability)
Cc1ccc(-n2c(SCC(=O)NCc3ccco3)nc3sc(C)c(C)c3c2=O)cc1	H69AR inhibit 36
C=CCn1c(SCC(=O)NCc2ccco2)nc2sc(C)c(C)c2c1=O	none (no result: Jurkat viability)
COc1ccccc1N(CC(=O)NCC1CCCO1)C(=O)CNS(=O)(=O)c1ccc(C)cc1 (centres undefined)	none (no result: Jurkat viability)
Nc1c(C(=O)NCc2ccco2)c2nc3ccccc3nc2n1CCc1ccccc1F	H69AR inhibit 27 (no result: Jurkat viability)
O=C1c2ccccc2C(=O)N1CCc1nc2ccccc2c(=O)n1CCCn1ccnc1	none
CC(C)N(C(=O)CSc1nn2c(=O)c(C(C)(C)C)nnc2s1)c1ccccc1	H69AR inhibit 14 (no result: Lung fibro prol)
